From ChEMBL document CHEMBL1123424, “Conformationally defined adrenergic agents. 2. Catechol imidazoline derivatives: biological effects at alpha 1 and alpha 2 adrenergic receptors” (J Med Chem, 1986)

Legend:
Canis familiaris [1] = species: Canis familiaris; assay: The compound was evaluated for the alpha-2-adrenergic activity in PBZ-pretreated dog saphenous vein as E max; format: functional; conditions: Canis lupus familiaris
Outline: (§1)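 Dog saphenous vein strips, gassed 95% O2/5% CO2, 37 °C, pH 7.45, 2 g preload, isometric contraction. After 15-20 min equilibration, maximal NE contraction (1 × 10⁻⁴ M) and 60 min wash. Phenoxybenzamine 1 × 10⁻⁷ M for 30 min, 60 min washout. Control cumulative NE curve, washout 45-60 min, then cumulative test-agonist curve. Index = ED50 NE/ED50 CPD per experiment, averaged.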

Oryctolagus cuniculus = species: Oryctolagus cuniculus; assay: The compound was evaluated for the alpha-1-adrenergic activity in isolated rabbit aortic tissue as E max; format: functional; conditions: Aorta
Outline: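 Rabbit aorta helical strip in Krebs buffer, pH 7.4, 37 °C, 2 g initial tension, isometric contraction. […] Washout every 10-15 min for 60-90 min, then cumulative test-compound curve in the same tissue. Index = ED50 NE/ED50 CPD, calculated per experiment, then averaged.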

[2] = molecular target: Adrenergic receptor alpha-2 (Homo sapiens) (UniProt P08913+P18825+P18089); assay: Index is the ratio between ED50 value of Norepinephrine to test compound at alpha-2 adrenergic receptor; outline: as §1
[3] = molecular target: T1, Adrenergic receptor alpha-2 (Rattus norvegicus, UniProt P22086+P19328+P22909); assay: The compound was evaluated for the inhibition of [3H]rauwolscine binding to alpha-2-adrenergic receptor from rat cortex
T1 sequence (P22086 whole entry): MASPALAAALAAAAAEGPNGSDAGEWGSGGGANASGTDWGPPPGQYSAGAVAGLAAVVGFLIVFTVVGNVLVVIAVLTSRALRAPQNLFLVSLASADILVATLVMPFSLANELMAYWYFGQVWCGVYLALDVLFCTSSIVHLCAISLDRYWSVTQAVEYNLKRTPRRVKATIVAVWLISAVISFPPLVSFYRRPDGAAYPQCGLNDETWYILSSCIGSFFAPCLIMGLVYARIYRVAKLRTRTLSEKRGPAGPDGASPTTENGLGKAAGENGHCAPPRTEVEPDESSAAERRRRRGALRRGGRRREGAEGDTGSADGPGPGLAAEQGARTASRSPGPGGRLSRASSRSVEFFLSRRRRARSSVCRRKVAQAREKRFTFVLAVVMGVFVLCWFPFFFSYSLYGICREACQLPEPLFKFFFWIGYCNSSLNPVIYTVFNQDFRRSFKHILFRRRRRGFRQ
T1 sequence (P19328 whole entry): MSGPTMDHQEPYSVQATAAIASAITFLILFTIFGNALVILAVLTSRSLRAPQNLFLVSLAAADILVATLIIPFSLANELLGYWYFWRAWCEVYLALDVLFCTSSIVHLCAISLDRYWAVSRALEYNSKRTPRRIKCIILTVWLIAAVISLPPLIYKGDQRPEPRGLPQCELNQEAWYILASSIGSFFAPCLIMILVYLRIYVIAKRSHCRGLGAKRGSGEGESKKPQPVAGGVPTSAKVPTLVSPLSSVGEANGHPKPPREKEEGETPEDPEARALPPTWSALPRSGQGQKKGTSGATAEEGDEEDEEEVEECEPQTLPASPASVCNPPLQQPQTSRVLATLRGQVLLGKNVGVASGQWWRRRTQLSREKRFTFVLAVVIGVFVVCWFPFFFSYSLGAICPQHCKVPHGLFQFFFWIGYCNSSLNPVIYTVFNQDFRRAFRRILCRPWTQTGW
T1 sequence (P22909 whole entry): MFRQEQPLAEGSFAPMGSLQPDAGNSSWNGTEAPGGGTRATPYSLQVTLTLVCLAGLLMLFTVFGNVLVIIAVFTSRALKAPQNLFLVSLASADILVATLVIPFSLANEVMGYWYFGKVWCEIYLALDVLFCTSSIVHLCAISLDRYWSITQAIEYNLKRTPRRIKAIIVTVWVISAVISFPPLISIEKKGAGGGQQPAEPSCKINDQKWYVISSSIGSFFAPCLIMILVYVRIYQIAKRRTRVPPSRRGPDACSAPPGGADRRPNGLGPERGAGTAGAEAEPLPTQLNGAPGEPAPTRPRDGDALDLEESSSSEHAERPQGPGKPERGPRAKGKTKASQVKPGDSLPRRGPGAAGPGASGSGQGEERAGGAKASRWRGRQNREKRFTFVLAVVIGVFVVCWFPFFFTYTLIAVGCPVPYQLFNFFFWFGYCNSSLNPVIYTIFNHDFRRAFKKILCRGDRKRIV
Outline: (§2)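 Washed membranes of pooled male Sprague-Dawley rat cerebral cortex in 50 mM Tris-HCl pH 7.7, 50-150 μg/mL protein. [3H]rauwolscine incubated 2 h at 4 °C, then filtration. Nonspecific binding with phentolamine 10⁻⁵ M. At least four test concentrations between 10⁻¹⁰ and 10⁻³ M, in duplicate. IC50 from logit-log plot, Ki by Cheng-Prusoff.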

[4] = molecular target: Adrenergic receptor alpha-1 (Homo sapiens) (UniProt P35348+P25100+P35368); assay: Index is the ratio between ED50 value of Norepinephrine to test compound at alpha-1 adrenergic receptor
[5] = molecular target: T2, Adrenergic receptor alpha-1 (Rattus norvegicus, UniProt P15823+P23944+P43140); assay: The compound was evaluated for the inhibition of [3H]prazosin binding to alpha-1 adrenergic receptor from rat liver
T2 sequence (P15823 whole entry): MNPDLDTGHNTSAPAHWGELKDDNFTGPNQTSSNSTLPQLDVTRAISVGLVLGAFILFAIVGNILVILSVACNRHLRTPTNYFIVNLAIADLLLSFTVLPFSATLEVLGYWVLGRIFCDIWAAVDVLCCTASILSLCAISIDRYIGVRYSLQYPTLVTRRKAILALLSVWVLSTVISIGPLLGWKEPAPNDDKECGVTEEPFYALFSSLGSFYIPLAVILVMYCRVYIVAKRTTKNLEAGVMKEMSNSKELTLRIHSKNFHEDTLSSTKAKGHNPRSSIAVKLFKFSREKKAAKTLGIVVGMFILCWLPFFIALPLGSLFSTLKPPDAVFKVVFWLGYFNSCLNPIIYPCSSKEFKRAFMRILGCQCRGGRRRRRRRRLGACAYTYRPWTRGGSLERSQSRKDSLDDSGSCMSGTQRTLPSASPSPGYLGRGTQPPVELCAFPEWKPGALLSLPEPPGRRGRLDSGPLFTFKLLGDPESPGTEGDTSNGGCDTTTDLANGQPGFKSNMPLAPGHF
T2 sequence (P23944 whole entry): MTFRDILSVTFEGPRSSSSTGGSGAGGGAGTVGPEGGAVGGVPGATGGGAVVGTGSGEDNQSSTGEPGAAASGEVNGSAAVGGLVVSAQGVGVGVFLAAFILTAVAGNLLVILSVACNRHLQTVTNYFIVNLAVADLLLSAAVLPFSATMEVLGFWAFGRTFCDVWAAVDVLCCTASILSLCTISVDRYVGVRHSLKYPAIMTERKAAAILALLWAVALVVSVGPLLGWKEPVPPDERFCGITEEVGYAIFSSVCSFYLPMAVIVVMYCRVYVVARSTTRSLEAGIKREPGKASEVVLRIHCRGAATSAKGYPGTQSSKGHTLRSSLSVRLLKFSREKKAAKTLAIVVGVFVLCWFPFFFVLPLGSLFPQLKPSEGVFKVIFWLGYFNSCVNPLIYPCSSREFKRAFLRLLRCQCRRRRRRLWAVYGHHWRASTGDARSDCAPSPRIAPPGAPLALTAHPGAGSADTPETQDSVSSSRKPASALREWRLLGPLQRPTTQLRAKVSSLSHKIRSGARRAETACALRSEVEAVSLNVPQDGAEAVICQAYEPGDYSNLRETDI
T2 sequence (P43140 whole entry): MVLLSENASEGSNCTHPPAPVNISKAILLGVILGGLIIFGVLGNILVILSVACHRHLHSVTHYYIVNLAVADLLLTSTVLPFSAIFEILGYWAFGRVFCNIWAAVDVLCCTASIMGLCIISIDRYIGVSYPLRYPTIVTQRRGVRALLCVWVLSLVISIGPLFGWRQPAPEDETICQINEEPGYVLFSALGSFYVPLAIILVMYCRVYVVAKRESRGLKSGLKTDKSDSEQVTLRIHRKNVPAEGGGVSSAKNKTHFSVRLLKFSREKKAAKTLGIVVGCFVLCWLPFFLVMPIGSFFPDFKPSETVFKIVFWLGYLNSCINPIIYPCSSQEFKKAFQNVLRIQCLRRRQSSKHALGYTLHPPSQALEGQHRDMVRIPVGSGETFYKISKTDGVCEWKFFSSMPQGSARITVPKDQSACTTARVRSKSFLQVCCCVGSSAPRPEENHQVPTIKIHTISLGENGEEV
Outline: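 Washed rat liver membranes (male Sprague-Dawley) in 50 mM Tris-HCl pH 7.7, 50-150 μg/mL protein. [3H]prazosin incubated 50 min at 25 °C, then filtration. Nonspecific binding with phentolamine 10⁻⁵ M. At least four test concentrations between 10⁻¹⁰ and 10⁻³ M, in duplicate. IC50 from logit-log plot, Ki by Cheng-Prusoff.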

[6] = molecular target: T1, Adrenergic receptor alpha-2; assay: The compound was evaluated for the binding affinity towards alpha-2 adrenergic receptor from rat cortex; outline: as §2
Canis familiaris [7] = species: Canis familiaris; assay: The compound was evaluated for the alpha-2-adrenergic activity in PBZ-pretreated dog saphenous vein as EED50 CPD; format: functional, Canis lupus familiaris; outline: as §1

Compound | Emax (Canis familiaris [1]) [%] | Emax (Oryctolagus cuniculus) [%] | Ratio [2] | IC50 [3] [nM] | Ratio [4] | IC50 [5] [nM] | Ki [5] [nM] | Ki [6] [nM] | ED50 (Canis familiaris [7])
Br.Oc1ccc2c(c1O)CCCC2C1=NCCN1 (stereo not given) | 102 | 114 | 188 | 7 | 13 | 2500 | 400 | 6.5 | –
Br.Oc1ccc2c(c1O)CC2C1=NCCN1 (stereo not given) | 67 | 98 | 1.8 | 49 | 0.4 | 4400 | 1100 | 46 | –
Br.Oc1ccc2c(c1O)CCCCC2C1=NCCN1 (stereo not given) | – | – | 0.03 | 4200 | – | 56000 | 13000 | 4000 | 350
Br.Oc1ccc2c(c1O)CCC2C1=NCCN1 (stereo not given) | 102 | 124 | 22 | 3.3 | 12 | 1570 | 350 | 3.1 | –
